Source: ChEMBL document CHEMBL3792315, “Potent, Selective, and CNS-Penetrant Tetrasubstituted Cyclopropane Class IIa Histone Deacetylase (HDAC) Inhibitors” (ACS Med Chem Lett, 2016)
One block for each molecule: values may come before it.

Tests used:
[1] = Apparent permeability across apical to basolateral side in MDCK cells expressing MDR1; format: ADME, cell-based, Canis lupus familiaris; settings: dog
[2] = system: Brain; assay: Dose normalized AUC in C57Bl/6 mouse brain at 10 mg/kg, po; format: ADME, organism-based; settings: in vivo
In short: (§1)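 A single 10 mg/kg oral gavage dose was given to fed male C57Bl/6 mice. Concentrations were measured in plasma, brain and muscle to derive Cmax, Tmax and AUC, with Cmax and AUC normalised to dose.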

[3] = Tmax in C57Bl/6 mouse brain at 10 mg/kg, po; format: ADME, organism-based; in short: as §1
[4] = Tmax in C57Bl/6 mouse muscle at 10 mg/kg, po; format: ADME, organism-based, Muscle tissue; in short: as §1
[5] = system: Muscle tissue; assay: Dose normalized AUC in C57Bl/6 mouse muscle at 10 mg/kg, po; format: ADME, organism-based; settings: in vivo; in short: as §1
[6] = Volume of distribution at steady state in C57Bl/6 mouse plasma at 1 mg/kg, iv; format: ADME, organism-based; settings: read-out: Vdss
In short: (§2)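 Fed male C57Bl/6 mice were dosed intravenously, and plasma was sampled to derive half-life, plasma clearance and steady-state volume of distribution. The iv dose differed per compound (5, 1 or 2.5 mg/kg).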

[7] = system: Brain; assay: Dose normalized Cmax in C57Bl/6 mouse brain at 10 mg/kg, po; format: ADME, organism-based; settings: in vivo; in short: as §1
[8] = system: Plasma; assay: Dose normalized AUC in C57Bl/6 mouse plasma at 10 mg/kg, po; format: ADME, organism-based; settings: in vivo; in short: as §1
[9] = Tmax in C57Bl/6 mouse plasma at 10 mg/kg, po; format: ADME, organism-based; in short: as §1
[10] = system: Muscle tissue; assay: Dose normalized Cmax in C57Bl/6 mouse muscle at 10 mg/kg, po; format: ADME, organism-based; settings: in vivo; in short: as §1
[11] = Oral bioavailability in C57Bl/6 mouse plasma at 10 mg/kg; format: ADME, organism-based
[12] = system: Plasma; assay: Dose normalized Cmax in C57Bl/6 mouse plasma at 10 mg/kg, po; format: ADME, organism-based; settings: in vivo; in short: as §1
[13] = Volume of distribution at steady state in C57Bl/6 mouse plasma at 5 mg/kg, iv; format: ADME, organism-based; settings: read-out: Vdss; in short: as §2
[14] = Volume of distribution at steady state in C57Bl/6 mouse plasma at 2.5 mg/kg, iv; format: ADME, organism-based; settings: read-out: Vdss; in short: as §2

Papp A→B [1]: 38 ×10⁻⁶ cm/s
SMILES: O=C(NO)[C@@H]1[C@H](c2ccccc2)[C@H]1c1ccc(-c2ncc(Cl)cn2)cc1

Papp A→B [1]: 37.5 ×10⁻⁶ cm/s
SMILES: Cc1cnc(-c2ccc([C@H]3[C@H](C(=O)NO)[C@@H]3c3ccccc3)cc2)nc1

Papp A→B [1]: 11.4 ×10⁻⁶ cm/s
SMILES: O=C(NO)[C@@H]1[C@H](c2ccccc2)[C@H]1c1ccc(-c2nccc(C(F)(F)F)n2)cc1

AUC/dose [2]: 830 nM·kg·h/mg
Tmax [3]: 30 min
Tmax [4]: 30 min
AUC/dose [5]: 330 nM·kg·h/mg
Vd [13]: 4.1 L/kg
Cmax/dose [7]: 570 nM·kg/mg
AUC/dose [8]: 110 nM·kg·h/mg
Tmax [9]: 30 min
Cmax/dose [10]: 320 nM·kg/mg
bioavailability [11]: 100%
Cmax/dose [12]: 97 nM·kg/mg
SMILES: O=C(NO)[C@@H]1[C@H](c2ccccc2)[C@H]1c1ccc(-c2ncc(F)cn2)cc1

AUC/dose [2]: 580 nM·kg·h/mg
Tmax [3]: 60 min
Tmax [4]: 30 min
Papp A→B [1]: 19.2 ×10⁻⁶ cm/s
AUC/dose [5]: 300 nM·kg·h/mg
Cmax/dose [7]: 120 nM·kg/mg
Vd [14]: 10 L/kg
AUC/dose [8]: 660 nM·kg·h/mg
Tmax [9]: 15 min
Cmax/dose [10]: 56 nM·kg/mg
bioavailability [11]: 100%
Cmax/dose [12]: 150 nM·kg/mg
SMILES: O=C(NO)[C@]1(F)[C@H](c2ccccc2)[C@H]1c1ccc(-c2ncc(OC(F)F)cn2)cc1

Papp A→B [1]: 12.9 ×10⁻⁶ cm/s
SMILES: O=C(NO)[C@@H]1[C@H](c2ccccc2)[C@H]1c1ccc(-c2ncc(OC(F)F)cn2)cc1

Further lines, the molecule ahead of its results:

SMILES: Cc1cnc(-c2ccc([C@@H]3[C@@H](c4ccccc4)[C@@]3(C)C(=O)NO)cc2)nc1
Papp A→B [1]: 39.1 ×10⁻⁶ cm/s

SMILES: O=C(NO)[C@]1(F)[C@H](c2ccccc2)[C@H]1c1ccc(-c2ncc(Cl)cn2)cc1
Papp A→B [1]: < 1 ×10⁻⁶ cm/s

SMILES: O=C(NO)[C@]1(F)[C@H](c2ccccc2)[C@H]1c1ccc(-c2ncc(F)cn2)cc1
AUC/dose [2]: 1900 nM·kg·h/mg
Tmax [3]: 30 min
Tmax [4]: 30 min
Papp A→B [1]: 41.8 ×10⁻⁶ cm/s
AUC/dose [5]: 640 nM·kg·h/mg
Vd [6]: 5.1 L/kg
Cmax/dose [7]: 780 nM·kg/mg
AUC/dose [8]: 480 nM·kg·h/mg
Tmax [9]: 15 min
Cmax/dose [10]: 290 nM·kg/mg
bioavailability [11]: 79%
Cmax/dose [12]: 180 nM·kg/mg

SMILES: O=C(NO)[C@]1(F)[C@H](c2ccccc2)[C@H]1c1ccc(-c2cnco2)cc1
Papp A→B [1]: 48.7 ×10⁻⁶ cm/s

SMILES: O=C(NO)[C@]1(F)[C@H](c2ccccc2)[C@H]1c1ccc(-c2nccc(C(F)(F)F)n2)cc1
Papp A→B [1]: 7 ×10⁻⁶ cm/s

SMILES: Cc1cnc(-c2ccc([C@@H]3[C@@H](c4ccccc4)[C@@]3(F)C(=O)NO)cc2)nc1
Papp A→B [1]: 36.9 ×10⁻⁶ cm/s
